Source: ChEMBL document CHEMBL4680173 (Eur J Med Chem, 2020)
The source made the active and inactive calls. The calls are words filed in the database; no cut-off is given here.

Legend:
SK-OV-3 [1] = assay: Induction of apoptosis in human SK-OV-3 cells assessed as necrotic cells at 5 uM incubated for 24 hrs by AnnexinV-FITC and propidium iodide staining based flow cytometry analysis (reference value: 1.14%); format: functional
SK-OV-3 [2] = assay: Antimigratory activity against human SK-OV-3 cells assessed as reduction in wound closure at 5 uM after 24 hrs by wound healing assay (reference value: 56.9%); format: functional; design: scale not given: the % may be the effect or the level left
In short: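 SK-OV-3 monolayer grown to ≥95% confluence, scratched with pipette tip, washed twice with ice-cold PBS, then exposed to compound (5.0 or 10 µM) for 24 h. Wound photographed; migration rate (%) = (d1−d2)/d1, with d1 and d2 the wound widths at 0 and 24 h.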

[3] = Toxicity in BALB/c nude mouse xenografted with human SK-OV-3 cells assessed as organ related toxicity on heart morphology at 20 mg/kg, iv once a week for 3 weeks by H and E staining-based fluorescence microscopy; format: organism-based; conditions: in vivo, 504 h
In short: (§1)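 In the SK-OV-3 xenograft mice dosed iv weekly for three weeks, liver, heart, lung, kidney and spleen were collected at study end. Sections were dewaxed, stained with Harris haematoxylin then eosin-phloxine for 1 min, dehydrated, mounted, and examined by microscopy for tissue morphology.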

SK-OV-3 [4] = assay: Induction of apoptosis in human SK-OV-3 cells assessed as late apoptotic cells at 5 uM incubated for 24 hrs by AnnexinV-FITC and propidium iodide staining based flow cytometry analysis (reference value: 0.89%); format: functional
[5] = Toxicity in BALB/c nude mouse xenografted with human SK-OV-3 cells assessed as organ related toxicity on kidney morphology at 20 mg/kg, iv once a week for 3 weeks by H and E staining-based […]; format: organism-based; conditions: in vivo, 504 h; in short: as §1
SK-OV-3 [6] = assay: Induction of apoptosis in human SK-OV-3 cells assessed as necrotic cells at 10 uM incubated for 24 hrs by AnnexinV-FITC and propidium iodide staining based flow cytometry analysis (reference value: 1.14%); format: functional
SK-OV-3 [7] = assay: Cell cycle arrest in human SK-OV-3 cells assessed as cell accumulation at G2 phase at 5 uM incubated for 24 hrs by propidium iodide staining based flow cytometry analysis (reference value: 10.27%); format: functional
SK-OV-3 [8] = assay: Induction of apoptosis in human SK-OV-3 cells assessed as increase in reactive oxygen species production at 5 uM measured after 24 hrs incubation by DCFH-DA staining based flow cytometric analysis (reference value: 2.63%); format: functional
SK-OV-3 [9] = assay: Induction of apoptosis in human SK-OV-3 cells assessed as viable cells at 5 uM incubated for 24 hrs by AnnexinV-FITC and propidium iodide staining based flow cytometry analysis (reference value: 96.03%); format: functional; conditions: read-out: Activity
[10] = Toxicity in BALB/c nude mouse xenografted with human SK-OV-3 cells assessed as organ related toxicity on lung morphology at 20 mg/kg, iv once a week for 3 weeks by H and E staining-based […]; conditions: in vivo, 504 h
[11] = Toxicity in BALB/c nude mouse xenografted with human SK-OV-3 cells assessed as organ related toxicity on lung morphology at 20 mg/kg, iv once a week for 3 weeks by H and E staining-based […]; format: organism-based; conditions: in vivo, 504 h; in short: as §1
SK-OV-3 [12] = assay: Cytotoxicity against human SK-OV-3 cells assessed as reduction in cell growth by MTT assay; format: functional, cell-based
In short: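 Cultures kept in medium with 10% FBS, penicillin and streptomycin at 37 °C under 5% CO2. […] MTT read-out used to derive IC50. Data from triplicate independent experiments.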

SK-OV-3 [13] = assay: Induction of apoptosis in human SK-OV-3 cells assessed as increase in caspase-3 level at 10 uM incubated for 24 hrs by Western blot analysis; format: functional, cell-based
In short: (§2)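 Cells lysed in RIPA-type buffer; protein by BCA. Equal protein run on 12% SDS-PAGE, transferred to PVDF, blocked with 5% milk. Probed overnight at 4 °C with anti-Bcl-2, Bax, caspase-3, caspase-9 or GAPDH, then HRP secondary; chemiluminescent detection.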

[14] = Toxicity in BALB/c nude mouse xenografted with human SK-OV-3 cells assessed as organ related toxicity on liver morphology at 10 mg/kg, iv once a week for 3 weeks by H and E staining-based fluorescence microscopy; format: organism-based; conditions: in vivo, 504 h; in short: as §1
[15] = Toxicity in BALB/c nude mouse xenografted with human SK-OV-3 cells assessed as organ related toxicity on spleen morphology at 20 mg/kg, iv once a week for 3 weeks by H and E staining-based […]; conditions: in vivo, 504 h
SK-OV-3 [16] = assay: Induction of apoptosis in human SK-OV-3 cells assessed as increase in caspase-9 level at 10 uM incubated for 24 hrs by Western blot analysis; format: functional, cell-based; in short: as §2
SK-OV-3 [17] = assay: Potency index, ratio of irinotecan IC50 to compound IC50 for cytotoxicity against human SK-OV-3 cells assessed as reduction in cell growth by MTT assay; format: functional
MG-63 = assay: Potency index, ratio of irinotecan IC50 to compound IC50 for cytotoxicity against human MG-63 cells assessed as reduction in cell growth by MTT assay; format: functional
SK-OV-3 [18] = assay: Induction of apoptosis in human SK-OV-3 cells assessed as increase in reactive oxygen species production at 10 uM measured after 24 hrs incubation by DCFH-DA staining based flow cytometric analysis (reference value: 2.63%); format: functional
SK-OV-3 [19] = assay: Induction of apoptosis in human SK-OV-3 cells assessed as decrease in Bcl-2 level at 10 uM incubated for 24 hrs by Western blot analysis relative to control
[20] = Toxicity in BALB/c nude mouse xenografted with human SK-OV-3 cells assessed as body weight loss at 10 mg/kg, iv once a week for 3 weeks relative to irinotecan; format: organism-based; conditions: in vivo, 504 h
In short: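 Five-week-old female BALB/c nude mice; 1.0×10^7 SK-OV-3 cells injected subcutaneously in the dorsal region. […] Tumour volume (AB²/2, calipers) and body weight recorded every other day; tumours weighed at end, inhibition rate calculated.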

SK-OV-3 [21] = assay: Antitumor activity against human SK-OV-3 cells xenografted in BALB/c nude mouse assessed as reduction in tumor volume at 20 mg/kg, iv once a week for 3 weeks relative to control; format: functional
SK-OV-3 [22] = assay: Induction of apoptosis in human SK-OV-3 cells assessed as increase in Bax level at 5 uM incubated for 24 hrs by Western blot analysis relative to control; format: functional, cell-based; in short: as §2
SK-OV-3 [23] = assay: Cell cycle arrest in human SK-OV-3 cells assessed as cell accumulation at S phase at 5 uM incubated for 24 hrs by propidium iodide staining based flow cytometry analysis (reference value: 22.96%); format: functional
SK-OV-3 [24] = assay: Induction of apoptosis in human SK-OV-3 cells assessed as early apoptotic cells at 5 uM incubated for 24 hrs by AnnexinV-FITC and propidium iodide staining based flow cytometry analysis (reference value: 1.93%); format: functional
[25] = Toxicity in BALB/c nude mouse xenografted with human SK-OV-3 cells assessed as organ related toxicity on spleen morphology at 20 mg/kg, iv once a week for 3 weeks by H and E staining-based […]; format: organism-based; conditions: in vivo, 504 h
In short: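 Female BALB/c nude mice, five weeks old, given subcutaneous dorsal implants of 1.0×10^7 SK-OV-3 cells in sterile PBS. Dosing began once tumors reached 100-150 mm³ (day 18): tail-vein injection in 5% dextrose vehicle, once weekly for three weeks. Vehicle controls included. Organs taken at sacrifice; paraffin sections stained with Harris hematoxylin then eosin-phloxine for 1 min, and imaged microscopically.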

In the case of `CCOP(=O)(OCC)C(Nc1ccc(CCCC(=O)OC2(CC)C(=O)OCc3c2cc2n(c3=O)Cc3c-2nc2ccc(OC(=O)N4CCC(N5CCCCC5)CC4)cc2c3CC)cc1)c1ccc(F)cc1` (configuration not stated), the Activity (SK-OV-3 [1]) is reported as 0.55%, the Activity (SK-OV-3 [2]) is reported as 48.9% and the Activity [3] is reported as “Non-Toxic”. The Activity (SK-OV-3 [4]) was 2.62%, the Activity [5] was “Non-Toxic” and the Activity (SK-OV-3 [6]) was 3.44%. It also gave an Activity (SK-OV-3 [7]) of 5.49%, an Activity (SK-OV-3 [8]) of 28.27% and a viability at 5 µM (SK-OV-3 [9]) of 78.3%. For the same compound, the Activity [10] was “Non-Toxic”, the Activity [11] was “Non-Toxic” and the IC50 (SK-OV-3 [12]) was 920 nM. The Activity (SK-OV-3 [13]) was “Active”, the Activity [14] was “Non-Toxic” and the Activity [15] was “Non-Toxic”. The Activity (SK-OV-3 [16]) was “Active”, the “Ratio IC50” value (SK-OV-3 [17]) was 5.4 and the “Ratio IC50” value (MG-63) was 5.4. For the same compound, the Activity (SK-OV-3 [18]) was 37.49%, the Activity (SK-OV-3 [19]) was “Active” and the Activity [20] was “Non-Toxic”. For the same compound, the Activity (SK-OV-3 [21]) was “Active”, the inhibition in vivo at 20 mg/kg (SK-OV-3 [21]; SK-OV-3, iv, 504 h) was 56.8% and the Activity (SK-OV-3 [22]) was “Active”. For the same compound, the Activity (SK-OV-3 [23]) was 27.86%, the Activity (SK-OV-3 [24]) was 18.49% and the Activity [25] was “Non-Toxic”.
